The text below walks through data of PubChem BioAssay AID493103 (Broad Institute, 2011).

Records with an inconclusive call do not appear. Activity calls are given as the source filed them.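 Rule for the calls: active = compounds whose fitted half-maximal concentration lies within ten times the top tested dose in every run, with signal falling; inconclusive = runs disagree, or unclear curves such as poor fits; inactive = every run inactive, including rises in signal.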

Test system in the first assay: not listed separately
The assay can be described thus: V. harveyi quorum sensing luminescence inhibition, dose response, counter-screen for LuxS inhibitor project, strain BB721, dry powder, set 3 (AID 493103). Conditions: Vibrio harveyi BB721 quorum sensing luminescence, 9 h; at 16 µM (top of the series). The method, boiled down:
(§1)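 Material: V. harveyi BB721 quorum-sensing strain / Input: bacterial culture diluted to starting OD600 of 0.0005 / Buffer or medium: AB medium / Times: 9 h compound exposure, 30 °C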
For orientation: A counterscreen serves to expose hits that act by an unwanted route or on another target.
In the case of `C[C@@H]1CN([C@@H](C)CO)C(=O)Cc2cc(NC(=O)CCN3CCOCC3)ccc2O[C@H]1CN(C)C(=O)Nc1ccc(C(F)(F)F)cc1`, the activity change, negative = inhibition is 6.93% (inactive). Take `C[C@@H]1CN([C@@H](C)CO)C(=O)Cc2cc(NC(=O)CCCN(C)C)ccc2O[C@H]1CN(C)CC1CCCCC1`: the activity change, negative = inhibition was 13.8% (inactive). The same measure, in the same setting: as for `O=S(=O)(Nc1ccccn1)c1ccccc1`, the figure is 1.3% (inactive); as for `C[C@H](CO)N1C[C@H](C)[C@H](CN(C)Cc2ccc(C(=O)O)cc2)Oc2ncc(-c3ccc(C(=O)N(C)C)cc3)cc2C1=O`, 0.806% (inactive); as for `C[C@@H]1CCCCO[C@@H](CN(C)C(=O)Nc2cccc3ccccc23)[C@H](C)CN([C@H](C)CO)C(=O)c2cc(NC(=O)CCC(F)(F)F)ccc2O1`, 2% (inactive). The same measure, in the same setting: under `C[C@@H]1CCCCO[C@@H](CN(C)Cc2ccc(C(=O)O)cc2)[C@H](C)CN([C@H](C)CO)C(=O)c2cc(NC(=O)CCCN(C)C)ccc2O1` stands -5.01% (inactive); under `C[C@@H]1CCCCO[C@@H](CN(C)Cc2ccncc2)[C@H](C)CN([C@H](C)CO)C(=O)c2cc(NC(=O)C3CCCCC3)ccc2O1`, -3.87% (inactive); under `Cc1ccc(S(=O)(=O)Nc2ccc3c(c2)C(=O)N([C@H](C)CO)C[C@H](C)[C@@H](CN(C)Cc2ccc(C(F)(F)F)cc2)O3)cc1`, -2.52% (inactive).

As to `C=Cn1c(C(=O)O)ccc1-c1cccs1`, the activity change, negative = inhibition is -7.12% (inactive). On the same count and under the same terms, as for `C[C@@H]1CCCCO[C@@H](CN(C)C(=O)Nc2ccc(C(F)(F)F)cc2)[C@H](C)CN([C@@H](C)CO)C(=O)c2cc(NC(=O)CCC(F)(F)F)ccc2O1`, the figure is 2.01% (inactive). For the molecule `C[C@@H]1CN([C@H](C)CO)C(=O)c2cccc(NC(=O)Nc3ccc(C(F)(F)F)cc3)c2O[C@@H]1CN(C)C(=O)Nc1ccc(C(F)(F)F)cc1`, the activity change, negative = inhibition was -11.1% (inactive). Regarding `C[C@H]1CN([C@@H](C)CO)C(=O)c2cc(NC(=O)Nc3ccc4c(c3)OCO4)ccc2O[C@@H]1CN(C)C(=O)Nc1ccc(C(F)(F)F)cc1`, the activity change, negative = inhibition is -0.179% (inactive). In the case of `C[C@@H]1CN([C@@H](C)CO)C(=O)Cc2cc(NC(=O)CCN3CCOCC3)ccc2O[C@H]1CN(C)C(=O)Nc1ccc(F)cc1`, the activity change, negative = inhibition was 1.22% (inactive). Same read-out and setting: as for `Cc1ccc(S(=O)(=O)Nc2ccc3c(c2)CC(=O)N([C@@H](C)CO)C[C@@H](C)[C@H](CN(C)C(=O)Nc2ccc(F)cc2)O3)cc1`, the figure is 3.81% (inactive); as for `C[C@H](CO)N1C[C@H](C)[C@@H](CN(C)C(=O)Nc2ccc(C(F)(F)F)cc2)Oc2ccc(NC(=O)Nc3ccc4c(c3)OCO4)cc2C1=O`, -10.5% (inactive); as for `CNC[C@@H]1Oc2ccc(NC(=O)C3CCCCC3)cc2CC(=O)N([C@@H](C)CO)C[C@H]1C`, 1.18% (inactive).

A further assay deals with Vibrio harveyi BB721 quorum sensing luminescence, 9 h. Described as above.
Settings: not given
The procedure, abridged: as §1
Take `C[C@H](CO)N1C[C@H](C)[C@@H](CN(C)Cc2ccc3c(c2)OCO3)Oc2c(NC(=O)NC3CCCCC3)cccc2C1=O`: the AC50 was 8.89 µM. Still for that read-out and setting: as for `O=C1C=C/C(=C/Br)O1`, the figure is 4.47 µM; as for `C=Cn1c(C(=O)O)ccc1-c1ccc(Cl)cc1`, 16.2 µM. As for `C[C@@H]1CN([C@H](C)CO)C(=O)c2ccccc2-c2ccccc2CO[C@@H]1CN(C)Cc1ccc(Oc2ccccc2)cc1`, the AC50 was 13.8 µM. The same measure, in the same setting: as for `O=S(=O)(Nc1cccnc1)c1ccc(Oc2ccccc2)cc1`, the figure is 1.02 µM.

Usually AC50 stands for the midpoint of the concentration-response curve, whichever way the signal moves.
